Assay results as given in ChEMBL document CHEMBL1123137 (J Med Chem, 1985).
One block for each compound: values may come before it.

Tests used:
[1] = HPLC capacity factor (k'); format: ADME
[2] = Maximum increase in coronary flow (percent) of N6-modified adenosines at 27 uM
[3] = Molar potency ratio was evaluated at 35 uM
[4] = Molar potency ratio was evaluated at 37 uM
[5] = Molar potency ratio was evaluated at 61 uM
[6] = Molar potency ratio was evaluated at 107 uM
[7] = Molar potency ratio was evaluated at 27 uM
[8] = Molar potency ratio was evaluated at 50 uM
Albumin = Albumin (Bos taurus, UniProt P02769); assay: Serum albumin binding; details: cattle
Method in brief: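 Affinity for bovine serum albumin measured by Hummel–Dreyer method adapted for HPLC. Samples of BSA (0.25–2 g/dL) with 25 μM analogue in 0.1 M NaH2PO4, pH 7.4, were applied to an Aquapore OH-100 column equilibrated with 25 μM analogue in the same buffer. Effluent absorbance was read at 254 nm. Duplicate estimates were made at each of two BSA concentrations, usually 1 and 2 g/dL.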

[9] = Molar potency ratio was evaluated at 18 uM
[10] = Molar potency ratio was evaluated at 46 uM
[11] = Molar potency ratio was evaluated at 47 uM

Chain of Albumin (P02769 whole entry): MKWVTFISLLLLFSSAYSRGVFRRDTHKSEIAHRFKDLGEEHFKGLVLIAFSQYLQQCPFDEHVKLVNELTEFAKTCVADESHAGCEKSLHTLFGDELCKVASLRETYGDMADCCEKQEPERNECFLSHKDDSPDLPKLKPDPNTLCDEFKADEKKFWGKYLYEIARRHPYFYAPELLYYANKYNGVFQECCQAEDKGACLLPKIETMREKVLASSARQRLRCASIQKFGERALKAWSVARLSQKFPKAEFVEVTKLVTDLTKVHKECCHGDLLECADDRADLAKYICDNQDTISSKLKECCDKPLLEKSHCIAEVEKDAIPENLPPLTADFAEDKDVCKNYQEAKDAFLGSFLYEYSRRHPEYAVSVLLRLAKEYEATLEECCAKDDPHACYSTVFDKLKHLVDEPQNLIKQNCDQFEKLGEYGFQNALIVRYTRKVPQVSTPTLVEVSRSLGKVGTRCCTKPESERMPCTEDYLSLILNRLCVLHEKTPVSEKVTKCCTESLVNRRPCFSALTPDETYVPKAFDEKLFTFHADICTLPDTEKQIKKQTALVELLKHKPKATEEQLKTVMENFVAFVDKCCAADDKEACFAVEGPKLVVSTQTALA

SMILES: CC(C)(Nc1ncnc2c1ncn2C1O[C@H](CO)[C@@H](O)[C@H]1O)c1ccccc1 (stereo partly drawn)
k' [1]: 4.45
max coronary flow increase [2]: 7%

SMILES: OC[C@H]1OC(n2cnc3c(NC(c4ccccc4)c4ccccc4)ncnc32)[C@H](O)[C@@H]1O (stereo partly drawn)
k' [1]: 6.11
MPR [5]: 27%

SMILES: OC[C@H]1OC(n2cnc3c(OCCc4ccccc4)ncnc32)[C@H](O)[C@@H]1O (stereo partly drawn)
k' [1]: 2.36
MPR [6]: 9%

SMILES: CC(C)(CCc1ccccc1)Nc1ncnc2c1ncn2C1O[C@H](CO)[C@@H](O)[C@H]1O (stereo partly drawn)
k' [1]: 18.7
MPR [8]: 4%

SMILES: CCC(C)(C)Nc1ncnc2c1ncn2C1O[C@H](CO)[C@@H](O)[C@H]1O (stereo partly drawn)
k' [1]: 4.28
MPR [11]: 12%

Results, then the compound that gave them:

k' [1]: 2.44
MPR [3]: 7%
SMILES: CC(C)(C)Nc1ncnc2c1ncn2C1O[C@H](CO)[C@@H](O)[C@H]1O (stereo partly drawn)

k' [1]: 21
MPR [4]: 8%
SMILES: CC1(C)C2CCC(CNc3ncnc4c3ncn4C3O[C@H](CO)[C@@H](O)[C@H]3O)C1C2 (stereo partly drawn)

k' [1]: 19.6
MPR [7]: 0
SMILES: OC[C@H]1OC(n2cnc3c(NC45C[C@H]6C[C@@H](C4)C[C@@H](C5)C6)ncnc32)[C@H](O)[C@@H]1O (stereo partly drawn)

k' [1]: 8.8
Amount bound (Albumin): 10.1 M/g
MPR [4]: 12%
SMILES: OC[C@H]1O[C@@H](n2cnc3c(NC4CCCCCCC4)ncnc32)[C@H](O)[C@@H]1O

k' [1]: 12.2
MPR [9]: 0
SMILES: OC[C@H]1OC(n2cnc3c(NC4C5C[C@H]6C[C@@H](C5)C[C@@H]4C6)ncnc32)[C@H](O)[C@@H]1O (stereo partly drawn)

k' [1]: 9.29
MPR [10]: 5%
SMILES: CC1(Nc2ncnc3c2ncn3C2O[C@H](CO)[C@@H](O)[C@H]2O)CCCCC1 (stereo partly drawn)
